Compound activity deposited in PubChem by several laboratories.
MEKK2 mut-MEK5: MEK5 binding signal on mutant MEKK2 PB1, primary screen, biochemical, multiplex bead flow cytometry, Alexa488-MEK5 | Alexa488-MEK5 binding to MEKK2 mutant | AID 1530, 2009 | 0.35% of 290,000 active | percent response, % at 10 µM; in the data active means percent response above about 24%, passing the limit was not always enough
MEKK2 WT-MEK5: modulators of MEK5 binding to wildtype MEKK2, primary screen, biochemical, multiplex bead flow cytometry, Alexa488-MEK5; Mitogen-activated protein kinase kinase kinase 2 (Homo sapiens), Q9Y2U5; Alexa488-MEK5 binding to MEKK2 WT; actives lie on both sides; binding response (% of control), % at 10 µM; 1.1% of 290,000 active; in the data active means binding response below about 67% or above about 130%
Dynein cargo inh: inhibitors of GR-EGFP nuclear translocation, primary screen, dynein cargo transport inhibitor project, imaging, high-content, 3617.4 mouse cells; 0.47% of 220,000 active; test concentration mostly 20 µM; stimulated with dexamethasone, 1 µM; stronger effect = lower value; z-score, hits read low;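 active means plate z-score of nuclear minus cytoplasmic receptor signal below a set negative limit, without overly bright fluorescence or cell loss, cut at about -3.5 in these data, passing the limit was not always enough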;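 further: z-score of nuclear minus cytoplasmic ring GR-EGFP intensity difference per well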
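Also added: dexamethasone, 1.0 µM final. Medium: tet-free, stripped-serum medium. Detection: fixed, Hoechst-stained cells imaged at 10x for EGFP. Read-out: nuclear-to-cytoplasmic GR-EGFP distribution per well. Times: induction 48 h, compound 1 h, agonist 30 min.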
Beta2AR agonist: beta2AR agonists driving receptor internalization, primary screen, cell-based, FAP fluorogen, flow cytometry; Beta-2 adrenergic receptor (Homo sapiens), P07550; 0.43% of 340,000 active; AID 504454, 2011; Am2.2-beta2AR cells; response, % (test concentration not listed);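 active means response above a set limit, near 3 SD of response in nonfluorescent compounds, cut at about 42% in these data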
MEKK3 PB1 HTS: modulators of MEKK3-MEK5 PB1 binding, primary screen, biochemical, wildtype MEKK3, multiplex bead flow cytometry, Alexa488-MEK5 | Mitogen-activated protein kinase kinase kinase 3 (Homo sapiens), Q99759 | bead-based flow cytometry, Alexa488-MEK5 binding to MEKK3; actives lie on both sides; 0 = blocked by unlabeled MEK5, 100 = vehicle | binding response (% of control), % at 10 µM | 1.4% of 290,000 active | AID 1529, 2009;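 active means binding response more than 3 SD above or below the average of its plate-row segment, actives on both sides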;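 further: Alexa488 bead fluorescence after subtracting the streptavidin-only scavenger bead signal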
Target sequence (Q99759 whole entry, looked up): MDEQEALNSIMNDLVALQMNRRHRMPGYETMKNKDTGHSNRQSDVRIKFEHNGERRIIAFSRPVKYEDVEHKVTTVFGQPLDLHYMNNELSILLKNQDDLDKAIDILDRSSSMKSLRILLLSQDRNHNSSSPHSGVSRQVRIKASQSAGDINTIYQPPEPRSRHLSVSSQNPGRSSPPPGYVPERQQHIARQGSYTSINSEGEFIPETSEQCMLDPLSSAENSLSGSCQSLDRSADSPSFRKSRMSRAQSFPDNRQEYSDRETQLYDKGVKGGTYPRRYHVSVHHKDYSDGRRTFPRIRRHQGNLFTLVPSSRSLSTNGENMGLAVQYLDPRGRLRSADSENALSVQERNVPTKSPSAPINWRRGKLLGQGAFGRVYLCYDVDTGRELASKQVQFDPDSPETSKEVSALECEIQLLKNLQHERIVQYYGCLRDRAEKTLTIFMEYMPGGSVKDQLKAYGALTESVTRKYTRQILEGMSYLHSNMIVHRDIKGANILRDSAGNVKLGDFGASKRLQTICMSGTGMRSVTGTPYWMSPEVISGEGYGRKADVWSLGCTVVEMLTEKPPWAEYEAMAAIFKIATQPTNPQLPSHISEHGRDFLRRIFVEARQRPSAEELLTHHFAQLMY
ATG4B inhibitor: ATG4B protease inhibitors, primary screen, biochemical, fluorescence, uHTS; inhibition, % at 8.33 µM; ATG4B cleavage of LC3-PLA2, NBD-HPC fluorescence, 1 h; AID 504462, 2011; 0.51% of 340,000 active; Cysteine protease ATG4B (Homo sapiens), Q9Y4P1; in the data active means inhibition above about 40%
MEKK2wt confirm: modulators of MEK5 binding to wildtype MEKK2, confirmation, biochemical, single concentration, multiplex bead flow cytometry | shares compounds with MEKK3 PB1 HTS | Alexa488-MEK5 binding to MEKK2 WT; actives lie on both sides | binding response (% of control), % at 10 µM | 2.4% of 5,900 active | AID 1892, 2009; in the data active means binding response below about 16% or above about 210%; inactive means in between
MEKK2mut-MEK5: mutant MEKK2 PB1-MEK5 binding signal retest – biochemical, single concentration, multiplex bead flow cytometry, confirmation | shares compounds with MEKK3 PB1 HTS | percent response, % at 10 µM | 2% of 5,900 active | Alexa488-MEK5 binding to MEKK2 mutant; in the data active means percent response mostly above about 71%, no sharp cut-off; inactive means mostly below about 38%;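 further: higher means compound restores mutant binding toward wildtype level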
MEKK3 confirm: MEKK3 wild-type PB1 binding to MEK5, inhibitors, confirmation, biochemical, bead multiplex flow cytometry, single concentration, wildtype. shares compounds with MEKK3 PB1 HTS. 1.8% of 5,900 active. binding response (% of control), % at 10 µM. Alexa488-MEK5 binding to MEKK3; stronger effect = lower value;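 active means binding response below 72% of control, or above a set upper limit, though filed actives all read lower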;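 further: 100% = DMSO only wells and 0% = binding blocked by excess unlabeled MEK5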
Starred values were filed as active, the others as inactive; . = no result given; [ ] = dose if it differs, or a comment. A selection: hits, their analogues and other compounds. The true share with any hit is near 2.9%.

SMILES	MEKK2 mut-MEK5	MEKK2 WT-MEK5	Dynein cargo inh	Beta2AR agonist	MEKK3 PB1 HTS	ATG4B inhibitor	MEKK2wt confirm	MEKK2mut-MEK5	MEKK3 confirm
O=C(Cc1ccc([N+](=O)[O-])cc1)NCc1ccccc1Cl	1	108	1.7	-12	146*	-9	98	-4	102
CCCCCc1cc(=O)oc2c(C(CCN3CCCC3)c3cc(OC)c(OC)c(OC)c3)c(OC)cc(OC)c12 (stereo unspecified)	24*	157*	-4.9	20	108	4	143	21	109
CN(Cc1cc(Cl)cc(Cl)c1)CC(C(=O)c1ccccc1)c1ccccc1 (stereo unspecified)	.	.	.	-2	.	0	.	.	.
c1ccc(CCNCCCOc2cccc3ccccc23)cc1	33*	161*	.	7	118	3	151	37	108
CC(C)(C)[C@@H]1COC(=O)[C@H](Cc2ccc(F)cc2)C/C=C\C[C@@H](CC(=O)NCCO)C(=O)N1	.	.	.	-2	.	3	.	.	.
Cc1ccc(C(NC(=O)Nc2ccccn2)C(Cl)(Cl)Cl)cc1F (stereo unspecified)	2	101	.	3	100	2	.	.	.
Cc1ccc(NC(=O)CN(C)S(=O)(=O)c2cccc3cccnc23)cc1C	-1	104	.	0	102	-10	.	.	.
CCOC(=O)/C(C#N)=C/Nc1ccccc1OC	-16	2.0*[inhibitor]	-0.17	7	2.0*[inhibitor]	6	106	9	105
COc1ccc(C(=O)CC(=O)c2ccc(C(C)(C)C)cc2)cc1	.	.	.	3	.	-4	.	.	.
Cc1nc2nc(SCC(=O)NCCCN3CCCCCC3)nn2c(C)c1Cc1ccccc1Cl	16	130	.	-1	104	-2	.	.	.
CCOc1ccc(Cl)cc1CSc1ncn[nH]1	-31	1.0*[inhibitor]	0.95	-1	1.0*[inhibitor]	5	96	-15	88
COc1ccccc1NCC(=O)NC(=O)NC1CCCCC1	.	.	.	4	.	1	.	.	.
O=C(COC(=O)COc1ccc(Cl)cc1Cl)Nc1cccnc1Cl	-1	105	0.34	-8	137*	0	103	2	102
